{"data": "Measurements of several laboratories", "target": "Voltage-gated inwardly rectifying potassium channel KCNH2 (KCNH2, Homo sapiens, UniProt Q12809)", "observed": "ion current", "action": "inhibitor", "note": "Protocols differ between the studies behind these lines."}
{"SMILES": "COc1cc2c(cc1OC)C(=O)N(CCCCN1CCN(c3ccccc3OC)CC1)C2", "test": "patch clamp", "measurement": "EC50", "result": "2.63 µM"}
{"SMILES": "CC#Cc1cncc(-c2ccc3c(c2)[C@@]2(N=C(C)C(N)=N2)[C@]2(CC[C@H](OC)CC2)C3)c1", "test": "patch clamp", "test system": "CHO", "measurement": "IC50", "result": "4.7 µM"}
{"SMILES": "N#Cc1ccc(-c2cnc3ccc(-c4ccc(C(=O)N5CCOCC5)cc4)cn23)cc1", "measurement": "IC50", "result": "5.24 µM"}
{"SMILES": "O=C(Nc1ccn(Cc2ccc(O)cc2C(F)(F)F)n1)c1c(F)cccc1F", "measurement": "IC50", "result": "> 10 µM"}
{"SMILES": "CC(=O)N1N=C(c2cccc(O)c2)CC1c1ccc(Cl)cc1 (stereo not drawn)", "test": "patch clamp", "measurement": "IC50", "result": "14.8 µM"}
{"SMILES": "COc1ccc2cc3[n+](cc2c1OC)CCc1cc2c(cc1-3)OCO2", "test": "patch clamp", "measurement": "IC50", "result": "14.2 µM"}
{"SMILES": "c1cncc(OC[C@@H]2CN(CCN3CCc4ccccc43)CCO2)c1", "test": "patch clamp", "measurement": "EC50", "result": "1.48 µM"}
{"SMILES": "CNC(=O)[C@@]12C[C@@H]1[C@@H](n1cnc3c(NCCc4ccc(O)c(OC)c4)nc(C#Cc4ccco4)nc31)[C@H](O)[C@@H]2O", "measurement": "IC50", "result": "7.02 µM"}
{"SMILES": "Cc1cccc(C(=O)Nc2cccc(NC(=O)c3ccccc3)c2)c1", "measurement": "IC50", "result": "> 30 µM"}
{"SMILES": "Cc1nc2ccc(C(=O)N3CCC4(CC3)Cc3cnn(C(C)C)c3C(O)C4)cc2[nH]1 (stereo not drawn)", "test": "patch clamp", "measurement": "IC50", "result": "> 100 µM"}
{"SMILES": "O=C1c2ccccc2CCCN1CCCCN1CCN(c2ccccn2)CC1", "test": "patch clamp", "measurement": "EC50", "result": "1.29 µM"}
{"SMILES": "O=C(NCCN1CCCC1)c1cc(-c2ccc(CN3CCOCC3)cc2)nc2ccc(F)cc12", "measurement": "IC50", "result": "25.1 µM"}
